The source made the active and inactive calls. The rule behind the calls is not given here.
Tests used:
[1] = test system: Staphylococcus aureus; assay: Induction of resistance development in Staphylococcus aureus ATCC 29213 assessed as increase in MIC by microtiter plate reader assay; format: functional, organism-based
Summary of the method: (§1)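 Serial passage resistance assay with 2-fold microdilution MICs in 96-well plates. Each passage takes the well with the highest concentration still permitting growth, adjusts it to 0.5 McFarland, and dilutes it to a final 5 × 10^5 CFU/mL for the next passage. Eighteen passages; MIC recorded at each. Triplicate.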

[2] = Membrano-lytic effect in mammalian membrane mimic DOPC/cholesterol (10:1) large unilamellar vesicles assessed as calcein leakage measured at 50 microg/ml measured after 100 mins by multimode microplate reader assay; format: cell membranes; conditions: dose 50.0 µg/ml
Summary of the method: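 Calcein (70 mM) loaded into extruded 100 nm LUVs: DOPC:DOPG 7:3 (w/w) as the bacterial mimic, DOPC/cholesterol 10:1 (w/w) as the mammalian mimic. Free dye removed by gel filtration. Liposomes at 40 μM final lipid in PBS mixed 1:1 with peptide (5–50 μg/mL). Fluorescence (ex 490/em 520 nm) read every 10 min for 100 min; Triton X-100 defines 100% release. Triplicate.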

[3] = test system: Escherichia coli; assay: Induction of resistance development in Escherichia coli ATCC BAA-2452 assessed as increase in MIC by microtiter plate reader assay; format: functional, organism-based; summary of the method: as §1
[4] = test system: Staphylococcus aureus; assay: Induction of resistance development in methicillin resistant Staphylococcus aureus ATCC BAA-1556 assessed as increase in MIC by microtiter plate reader assay; format: functional, organism-based; summary of the method: as §1
[5] = test system: Escherichia coli; assay: Induction of resistance development in Escherichia coli ATCC 25922 assessed as increase in MIC by microtiter plate reader assay; format: functional, organism-based
[6] = test system: Pseudomonas aeruginosa; assay: Antibacterial activity against Pseudomonas aeruginosa ATCC […] incubated for 24 hrs by checkerboard assay; format: functional
[7] = test system: Klebsiella pneumoniae; assay: Antibacterial activity against Klebsiella pneumoniae ATCC BAA-1705 incubated for 24 hrs by checkerboard assay; format: functional
[8] = test system: Staphylococcus aureus; assay: Antibacterial activity against methicillin resistant Staphylococcus aureus ATCC BAA-1556 incubated for 24 hrs by checkerboard assay; format: functional
[9] = Hemolytic activity in human RBC incubated for 2 hrs by spectrophotometric assay; format: toxicity, cell-based, Erythrocyte; conditions: human red blood cells (RBC)
Summary of the method: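 Human RBCs with buffy coat removed, washed in PBS pH 7.4. Two-fold peptide dilutions in PBS mixed 1:1 with 4% (v/v) RBC suspension. Incubation 2 h at 37 °C without agitation, then centrifugation. Supernatant hemoglobin read at 567 nm. PBS set 0% and 1% Triton X-100 set 100% lysis. Triplicate.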

[10] = Therapeutic index, ratio of HC50 for human RBC to MIC for methicillin resistant Staphylococcus aureus ATCC BAA-1556
Summary of the method: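 Human RBCs washed in PBS pH 7.4 and mixed 1:1 with two-fold peptide dilutions (4% v/v suspension), 2 h at 37 °C. Hemoglobin in supernatant read at 567 nm against PBS (0%) and 1% Triton X-100 (100%). HC50 is the concentration giving 50% hemolysis. Index is HC50 divided by MIC against MRSA.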

## CCCCCCCCCC(=O)N[C@@H](Cc1c[nH]c2ccccc12)C(=O)N[C@H](CC(N)=O)C(=O)N[C@@H](CC(=O)O)C(=O)N[C@@H]1C(=O)NCC(=O)N[C@@H](CCCN)C(=O)N[C@@H](CC(=O)O)C(=O)N[C@H](C)C(=O)N[C@@H](CC(=O)O)C(=O)NCC(=O)N[C@H](CO)C(=O)N[C@@H]([C@H](C)CC(=O)O)C(=O)N[C@@H](CC(=O)c2ccccc2N)C(=O)O[C@@H]1C
[1]
  Activity: Active
[2]
  Activity: 7%
[3]
  Activity: Active
[4]
  Activity: Active
[5]
  Activity: Active

## C[C@@H](O)[C@H]1C(=O)N2C(C(=O)O)=C(S[C@@H]3CN[C@H](C(=O)N(C)C)C3)[C@H](C)[C@H]12 [MEROPENEM]
[6]
  MIC: 32 µg/mL
[7]
  MIC: 256 µg/mL
[8]
  MIC: 32 µg/mL

## N=C(N)NCCC[C@@H]1NC(=O)[C@H](CCCNC(=N)N)NC(=O)[C@H](CCCNC(=N)N)NC(=O)[C@H](Cc2c[nH]c3ccccc23)NC(=O)[C@H](Cc2c[nH]c3ccccc23)NC(=O)[C@H](Cc2c[nH]c3ccccc23)NC(=O)[C@H](Cc2c[nH]c3ccccc23)NC(=O)[C@H](Cc2c[nH]c3ccccc23)NC(=O)[C@H](CCCNC(=N)N)NC1=O
[9]
  HC50 at 2 h: 100 µg/mL
[10]
  TI: 12.5
